The target in assay [1] is T1, Endothelin-converting enzyme 1 (Homo sapiens, UniProt P42892).
T1 sequence (P42892 whole entry): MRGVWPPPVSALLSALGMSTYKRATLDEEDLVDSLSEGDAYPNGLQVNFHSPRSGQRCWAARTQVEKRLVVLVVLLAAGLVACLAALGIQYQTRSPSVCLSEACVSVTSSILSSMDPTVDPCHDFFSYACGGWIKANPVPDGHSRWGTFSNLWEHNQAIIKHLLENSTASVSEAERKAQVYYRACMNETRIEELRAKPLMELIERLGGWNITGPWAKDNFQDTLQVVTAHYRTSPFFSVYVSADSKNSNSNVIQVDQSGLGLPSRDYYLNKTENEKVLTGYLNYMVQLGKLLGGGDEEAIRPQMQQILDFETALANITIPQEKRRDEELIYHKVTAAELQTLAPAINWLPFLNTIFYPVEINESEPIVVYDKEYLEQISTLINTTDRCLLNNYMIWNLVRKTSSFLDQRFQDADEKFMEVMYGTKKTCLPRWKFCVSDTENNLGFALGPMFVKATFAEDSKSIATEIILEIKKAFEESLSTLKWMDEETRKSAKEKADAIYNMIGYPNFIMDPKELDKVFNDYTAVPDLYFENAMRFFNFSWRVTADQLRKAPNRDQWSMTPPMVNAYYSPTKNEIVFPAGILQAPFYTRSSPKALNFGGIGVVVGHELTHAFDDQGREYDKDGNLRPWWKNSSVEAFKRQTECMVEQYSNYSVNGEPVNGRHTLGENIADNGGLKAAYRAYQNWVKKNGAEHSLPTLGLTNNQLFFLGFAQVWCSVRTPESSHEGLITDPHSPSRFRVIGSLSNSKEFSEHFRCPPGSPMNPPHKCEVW
Description: In Vitro inhibition of recombinant human endothelin converting enzyme-1. An outline of the steps: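 Enzyme was human recombinant ECE-1a from membranes of CHO cells expressing it. The IC50 was determined by the assay method of earlier work.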

Assay [2] can be described thus: Selectivity ratio of IC50 NEP/IC50 ECE. The method, boiled down:
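ECE selectivity was the ratio of IC50 against rat kidney cortex NEP 24.11 to IC50 against CHO-membrane human recombinant ECE-1a.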

Another assay concerns the target T2, Neprilysin (Rattus norvegicus, UniProt P07861).
T2 sequence (P07861 whole entry): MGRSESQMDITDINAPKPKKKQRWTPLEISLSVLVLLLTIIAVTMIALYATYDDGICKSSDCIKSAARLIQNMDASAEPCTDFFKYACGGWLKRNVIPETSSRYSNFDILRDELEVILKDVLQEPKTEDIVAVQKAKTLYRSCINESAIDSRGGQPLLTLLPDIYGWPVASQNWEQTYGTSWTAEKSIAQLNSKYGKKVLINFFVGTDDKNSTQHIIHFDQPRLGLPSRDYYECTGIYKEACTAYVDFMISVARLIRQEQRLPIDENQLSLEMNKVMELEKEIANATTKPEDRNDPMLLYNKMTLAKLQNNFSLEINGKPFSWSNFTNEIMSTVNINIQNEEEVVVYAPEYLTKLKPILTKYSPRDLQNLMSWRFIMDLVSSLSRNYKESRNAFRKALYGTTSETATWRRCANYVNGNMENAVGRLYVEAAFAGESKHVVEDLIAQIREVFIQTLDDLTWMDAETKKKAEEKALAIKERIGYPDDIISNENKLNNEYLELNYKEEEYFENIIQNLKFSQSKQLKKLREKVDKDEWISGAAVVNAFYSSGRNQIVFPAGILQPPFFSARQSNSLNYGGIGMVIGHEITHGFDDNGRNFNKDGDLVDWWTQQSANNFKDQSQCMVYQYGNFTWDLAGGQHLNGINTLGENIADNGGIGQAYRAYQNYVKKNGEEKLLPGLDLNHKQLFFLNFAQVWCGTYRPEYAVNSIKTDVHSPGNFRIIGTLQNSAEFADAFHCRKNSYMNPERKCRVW
The assay can be described thus: In vitro inhibition of rat neutral endopeptidase.

Assay [3] has as its target T3, Endothelin-converting enzyme 1 (Homo sapiens) (UniProt P42892).
T3 sequence (whole entry): T1 sequence (P42892 whole entry)
Description: Inhibition of Endothelin-converting enzyme 1 activity at a concentration of 1 uM. The method, boiled down:
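Human recombinant ECE-1a came from CHO cell membranes. Activity was measured with test compound at 1 µM and expressed as percent inhibition.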

A value given as a limit tells only on which side of the number the result lay.

For `CC(C)CC(NC(=O)[C@H](Cc1ccc2c(c1)oc1ccccc12)NCP(=O)(O)O)C(=O)O` (stereo not given in full), the IC50 (commonly the concentration that gives 50% inhibition) amounted to 13 nM in assay [1] and 31 nM on Neprilysin. Moreover, the Selectivity in assay [2] was 2.3. The inhibition – broadly, the change of the read-out against control, counted positive when it falls – in assay [3] worked out at 92%.

Turning to `O=P(O)(O)CNC(Cc1ccc2c(c1)oc1ccccc12)c1nnn[nH]1` (stereo not given), the IC50 was 6 nM in assay [1] and 114 nM at Neprilysin. In assay [2], the Selectivity was determined as 19.

As for `CC(C)CCCC(N[C@@H](Cc1ccc2c(c1)oc1ccccc12)C(=O)O)P(=O)(O)O` (stereo not given in full), the IC50 in assay [1] was 65 nM; at Neprilysin, more than 16000 nM. In addition, in assay [2], the Selectivity is more than 286. The inhibition in assay [3] came out at 89%.

As to `O=C(O)[C@H](Cc1ccc2c(c1)oc1ccccc12)NCP(=O)(O)O`, the IC50 in assay [1] stood at 22 nM; against Neprilysin, 2300 nM. Further, the Selectivity in assay [2] amounted to 104. This compound returned an inhibition in assay [3] of 92%.

Turning to `O=C1c2ccccc2-c2ccc(CC(NCP(=O)(O)O)c3nnn[nH]3)cc21` (stereo not given), the IC50 in assay [1] is 30 nM; at Neprilysin, 230 nM. Further, the Selectivity in assay [2] stood at 7.7.

Consider `O=C(O)C(Cc1ccccc1)NC(=O)[C@H](Cc1ccc2c(c1)oc1ccccc12)NCP(=O)(O)O` (stereo not given in full), for which the values for the IC50 (in assay [1]; on Neprilysin) were 23 nM and 12 nM, respectively. In assay [2], the Selectivity amounted to 0.5. In assay [3], this compound registered an inhibition of 91%.

`O=C(O)[C@H](Cc1ccc2c(c1)oc1ccccc12)NC(=O)[C@H](Cc1ccc2c(c1)oc1ccccc12)NCP(=O)(O)O`: the IC50 was 6.4 nM in assay [1] and 2.7 nM against Neprilysin. Further, in assay [2], the Selectivity was 0.42. The same compound displayed an inhibition in assay [3] of 95%.

As for `COc1cc(CCC(N[C@@H](Cc2ccc3c(c2)oc2ccccc23)C(=O)O)P(=O)(O)O)cc(OC)c1OC` (stereo not given in full), the IC50 worked out at 22 nM in assay [1] and 18000 nM at Neprilysin. Further, the Selectivity in assay [2] came out at 818. In assay [3], this compound had an inhibition of 92%.

`O=C(O)[C@H](Cc1ccc2c(c1)oc1ccccc12)NC(CCc1cccc2ccccc12)P(=O)(O)O` (stereo in doubt; 40a'): the figures for the IC50 (in assay [1]; against Neprilysin) were 24 nM and 13800 nM, respectively.

Turning to `COc1ccc(CCC(N[C@@H](Cc2ccc3c(c2)oc2ccccc23)C(=O)O)P(=O)(O)O)c(OC)c1OC` (stereo in doubt; 40k'), the values for the IC50 (in assay [1]; on Neprilysin) were 35 nM and 15000 nM, respectively.

Turning to `O=P(O)(O)CNC(Cc1ccc2c(c1)Cc1ccccc1-2)c1nnn[nH]1` (stereo not given), the IC50 in assay [1] is 520 nM; on Neprilysin, 450 nM. The Selectivity in assay [2] was determined as 0.9.

Take `O=C(O)[C@H](Cc1ccc2c(c1)oc1ccccc12)NC(CCc1cccc2cccnc12)P(=O)(O)O` (stereo in doubt; 40m'): the IC50 in assay [1] came to 14 nM; at Neprilysin, 59000 nM.

With `COc1cccc(CCC(N[C@@H](Cc2ccc3c(c2)oc2ccccc23)C(=O)O)P(=O)(O)O)c1OC` (stereo in doubt; 40d'), the IC50 in assay [1] is 110 nM; on Neprilysin it was 6400 nM.

Turning to `NCCCCC(N[C@@H](Cc1ccc2c(c1)oc1ccccc12)C(=O)O)P(=O)(O)O` (stereo in doubt; 40o'), the IC50 in assay [1] was 97 nM; against Neprilysin, more than 100000 nM.

For the compound `CC(N[C@@H](Cc1ccc2c(c1)oc1ccccc12)C(=O)O)P(=O)(O)O` (stereo in doubt; 40v), the IC50 in assay [1] worked out at 180 nM; against Neprilysin, 47000 nM.

For the compound `COc1cc(OC)c(OC)cc1CCC(N[C@@H](Cc1ccc2c(c1)oc1ccccc12)C(=O)O)P(=O)(O)O` (stereo in doubt; 40i'), the IC50 in assay [1] is 40 nM; against Neprilysin, more than 10000 nM.

In the case of `Cn1c2ccccc2c2ccc(CC(NCP(=O)(O)O)c3nnn[nH]3)cc21` (stereo not given), the IC50 was more than 4000 nM in assay [1] and 140 nM on Neprilysin. Further, the Selectivity in assay [2] is less than 0.03.

Source of the values: ChEMBL document CHEMBL1133584, “Potent and selective non-peptidic inhibitors of endothelin-converting enzyme-1 with sustained duration of action” (J Med Chem, 2000).
